The values that follow come from the EternaBench riboswitch data.

This data set concerns MS2 coat protein. Kind of data set: apparent Kd, MS2 coat protein; higher = weaker binding; RNA-MaP array. In short, it runs like this: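 Apparent Kd is the median of per-cluster binding-curve fits for designed RNAs transcribed from sequenced DNA templates on an Illumina sequencing chip. The RNAs were incubated at room temperature with fluorescently labeled MS2 coat protein at 1.5 nM to 3 μM, with or without input ligand, and designs measured on fewer than 10 clusters were excluded.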

[1] abbreviates: designed as: OFF switch for flavin mononucleotide, no ligand.
The mark [2] stands for this setting: ligand present: flavin mononucleotide, designed as: OFF switch for flavin mononucleotide.
Where [3] appears, read: designed as: OFF switch for tryptophan, no ligand.
Setting [4] is: ligand present: tryptophan, designed as: OFF switch for tryptophan.
The mark [5] stands for this setting: designed as: ON switch for flavin mononucleotide, no ligand.
[6] abbreviates: ligand present: flavin mononucleotide, designed as: ON switch for flavin mononucleotide.
Setting [7] is: designed as: ON switch for theophylline, no ligand.
Where [8] appears, read: ligand present: theophylline, designed as: ON switch for theophylline.

For orientation: apparent Kd means the concentration giving half-maximal binding under the conditions of the assay. In the case of “UACAUGAGGAUCACCCAUGUCAAUUGUAGAUCGCUCAACGGCAGAAGGCGCAACCCGAUCGGGAGCGAGGAUAUGCCUCGUUAA”, the “apparent Kd” value was 26.5 nM under setting [1] and 27.1 nM under setting [2].

Consider “UCGCCAUUGACGGCCGCCACUCAAUGGUCUUCUCUGAACAUAAUUAACAUGAGGAUCACCCAUGUGAGGACCGGGUCGGUUAGAC”, for which the “apparent Kd” value under setting [3] came out at 19.5 nM and the “apparent Kd” value under setting [4] was found to be 32.3 nM.

For the sequence “CUAGGCGUGCAGAAGGCGGAAAUAUUUCGUGGCCGAGGAUAUGCUGAUAUAUCGCAAGUGACAUGAGGAUCACCCAUGUGUCUA”, the “apparent Kd” value under setting [5] came out at 16.6 nM and the “apparent Kd” value under setting [6] turned out to be 14.2 nM.

Regarding “AGAGAGUCAGGAUAUAAAUAUAAAGAGAUAAAGCAAACAAUUUAGAAGGGACAUGAGGAUCACCCAUGUGAUAA”, the “apparent Kd” value by setting is: under setting [1], 13.6 nM; under setting [2], 12.7 nM.

Turning to “ACAUGAGGAUCACCCAUGUUUUAUUCGAACUGGAAAUGACGUCAGGAUAUCACAAAUAGCAGCAAUGAGAAGGGACUAUAUAUG”, the “apparent Kd” value reads like this: under setting [5], 11.6 nM; under setting [6], 8.79 nM.

Consider “CCUCAGCAAUUGGAUACCAGUACAUCGUAAGACAUGAGGAUCACCCAUGUGGGCUUGACAUACCCUUGGCAGCCAUCCUUGAUCC”, for which the “apparent Kd” value is 234 nM under setting [7] and 252 nM under setting [8].

For the sequence “GUAAGACAAGGCAAGGAUAUGCCCUAAUGGACAUGAGGAUCACCCAUGUGGUUGCAUAAUCAAAAGCAGAAGGUGCUACAACACGG”, the “apparent Kd” value reads like this: under setting [5], 48.3 nM; under setting [6], 38.8 nM.

With “UGUUGGGAAACAGGAUAUGAGCUUAAAGCACAAGGGAUUCGCACAUGAGGAUCACCCAUGUAACGUCAGAAGGGUUUGUUUGUA”, the “apparent Kd” value is, setting by setting: under setting [1], 51.2 nM; under setting [2], 42.2 nM.

On to “UCUAUUAACUAAGGAUAUAGAACAGGCCGGAUUUUGUUGCGUCUGACAUGAGGAUCACCCAUGUUCUAGAAGGUAGACUGCUGC”, for which the “apparent Kd” value by setting is: under setting [1], 13.3 nM; under setting [2], 11.7 nM.

For “CAGAGUUCCUAAGGAUAUUGCUGGUCCGCAGUUCAAGAAGGUAGGUAUAAAAUGCUUAAACAUGAGGAUCACCCAUGUCAAGCC”, the “apparent Kd” value runs as follows: under setting [5], 6.75 nM; under setting [6], 6.08 nM.

With “CAUCCAACACAAGGAUAUUGGACGUUUUUCAGCGCACAUGAGGAUCACCCAUGUACAAGGGAGUACAAGAAGGUGUUUUGGAUC”, the “apparent Kd” value runs as follows: under setting [5], 27.1 nM; under setting [6], 9.49 nM.

With “CACGCCAUAGGAUAUACAUGAGGAUCACCCAUGUGGUGGUAGCAGCCAUAACGGUACAGUAGAAGGAUGUGCGA”, the “apparent Kd” value under setting [1] came to 274 nM and the “apparent Kd” value under setting [2] was determined as 171 nM.

As for “CAUCCACCUGAAGCCUCCCAAUUCCUCGAUACCAGAGGAUUAAGACUCCCUUGGCAGCGAGCUACAUGAGGAUCACCCAUGUGCC”, the “apparent Kd” value worked out at 19.1 nM (designed as: OFF switch for theophylline, no ligand) and 23.9 nM (ligand present: theophylline, designed as: OFF switch for theophylline).

As for “GUGGCUUCGGUGAGGAUAUGUCCGAUAAAACUGAGACAGAAGGCACAUGAGGAUCACCCAUGUAGCGUUGAUUC”, the “apparent Kd” value was 17.5 nM under setting [1] and 44.5 nM under setting [2].

Take “UGCCUAUACCGAGGAUAUUACGUCAGAUGUGUGUAAGAAGGCGGGUUCCGAUCAACAUGAGGAUCACCCAUGUAUCUUUACGGC”: the “apparent Kd” value was found to be 24.5 nM under setting [5] and 8.72 nM under setting [6].

As for “AUAAAUAAUUCAGGAUAUUGCGAUCAAACAACAUGAGGAUCACCCAUGUCCGUAAACACAACAAGCAAGAAGGGAAAGAAUCAA”, the “apparent Kd” value under setting [5] was 24.6 nM and the “apparent Kd” value under setting [6] is 14.6 nM.

For the sequence “UCUCAGUGAGGAUAUCGAACAGACCUUUGUGUGCUAAUUUUCGAGAAGGCACAUGAGGAUCACCCAUGUGACUC”, the “apparent Kd” value is, setting by setting: under setting [1], 54.6 nM; under setting [2], 49.7 nM.

For “GUCUAAGGCCAAGGAUAUUGCGUACUUGCGGAUGAUAGUAGAAAACAUGAGGAUCACCCAUGUCACAAGAAGGUGGUCCUGGGA”, the “apparent Kd” value was determined as 323 nM under setting [1] and 176 nM under setting [2].

“CGUCCACAUGAGGAUCACCCAUGUACACGCGAUCAAGGAUAUCGCGAUAACACAAUAGUGCGAGAAGGUGAUGUAC”: the “apparent Kd” value is 148 nM under setting [5] and 79.6 nM under setting [6].

Take “UUAAAGGCACCUCAUGGGACUAUAAACCCGCGAGGACCGGUACGGCCGCCACUCGAAUAUCAACAUGAGGAUCACCCAUGUGGUU”: the “apparent Kd” value reads like this: under setting [3], 21.8 nM; under setting [4], 48.5 nM.

For “GUUGCACAUGAGGAUCACCCAUGUUUGGAUACCAGUCUCUGUAAUGACCCUUGGCAGCCACCAUAGACGCUUGAGUAGAGCCUGA”, the “apparent Kd” value came to 15 nM under setting [7] and 16 nM under setting [8].

As to “GACAGGAAAGGAUAUACAAAAUAGAUCAAACGCACACAAAGACAUGAGGAUCACCCAUGUAGAAGGUACUGACA”, the “apparent Kd” value runs as follows: under setting [1], 11.3 nM; under setting [2], 9.76 nM.
